Results published in publication PMC8335715 (Medicinal Chemistry Research, 2021).

Target: rat lens ALR2 (Rattus norvegicus, UniProt P07943)
Test: ALR2 enzyme inhibition assay
Type: biochemical
Conditions: ratio IC50 ALR1 / IC50 ALR2; called SF in text
Outline: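 Rat lens enzyme (male Wistar) was partially purified: homogenised in cold water, spun at 10.000 g, fractionated with ammonium sulfate (40/50/75%). Substrate was D,L-glyceraldehyde in 0.067 M phosphate, pH 6.2, at 30 °C. Substrate started the reaction, and a substrate-free blank corrected NADPH oxidation. Test compound was in NaHCO3 or DMSO (1% final). IC50 came from least-squares fit of the linear semilog portion (25–75% inhibition), at least two experiments. The selectivity index was calculated against kidney-enzyme IC50.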

Row | Selectivity index (ALR1/ALR2) | Structure (SMILES)
1 | < 1 | COc1ccc2nc(/N=C3/NC(=O)C(=Cc4ccc(O)cc4)S3)sc2c1 [Compound 2, (Z)-5-(4-hydroxybenzylidene)-2-((6-methoxybenzo[d]thiazol-2-yl)imino)thiazolidin-4-one]
2 | < 1 | COc1ccc(/C=C2\SC(=Nc3nc4ccc(OC)cc4s3)NC2=O)cc1 [Compound 3, (Z)-2-((6-methoxybenzo[d]thiazol-2-yl)imino)-5-(4-methoxybenzylidene)thiazolidin-4-one]
3 | < 1 | COc1ccc2nc(/N=C3/NC(=O)C(=Cc4ccc(O)c(OC)c4)S3)sc2c1 [Compound 4, (Z)-5-(4-hydroxy-3-methoxybenzylidene)-2-((6-methoxybenzo[d]thiazol-2-yl)imino) thiazolidin-4-one]
